From ChEMBL document CHEMBL1137471, “Dihydroxypyridopyrazine-1,6-dione HIV-1 integrase inhibitors” (Bioorg Med Chem Lett, 2007)

Experiments:
[1] = molecular target: Human immunodeficiency virus type 1 integrase (Human immunodeficiency virus 1, UniProt Q7ZJM1); assay: Inhibition of HIV1 recombinant integrase strand transfer activity
Procedure, shortened: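 Strand transfer by recombinant HIV-1 integrase (0.1 µM) preassembled on immobilized oligonucleotides. Inhibition is relative to a no-inhibitor control run in quadruplicate and averaged, with background subtracted. IC50 given as mean of three experiments with standard deviation.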

MT4 = assay: Cytotoxicity against human MT4 cells upto 20 uM after 24 hrs; assay type: cell-based; details: mt4, 24 h
[2] = system: Human immunodeficiency virus 1; assay: Antiviral activity against HIV1 3B infected in human MT4 cells assessed as inhibition of replication after 3 days by ELISA; assay type: functional; details: Human immunodeficiency virus 1, 3B, MT4, 72 h; read-out: CIC95
Liver [3] = assay: Protein binding in rat liver after 2 hrs; assay type: ADME, tissue-based
Procedure, shortened: (§1)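 [14C]-labelled compound given to rats in vivo. Irreversibly bound radioactivity measured in plasma and liver at 2, 6 and 24 h, expressed as pmol equiv/mg protein.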

Liver microsomes [4] = assay: Protein binding in rat liver microsomes per 60 mins in absence of NADPH; assay type: ADME, Microsome; details: 1 h
Procedure, shortened: (§2)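 [14C]-labelled compound incubated with rat or human liver microsomes, with or without NADPH. Irreversibly bound radioactivity expressed as pmol equiv/mg/60 min.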

Plasma [5] = assay: Protein binding in rat plasma after 6 hrs; assay type: ADME, cell-free; procedure, shortened: as §1
Liver microsomes [6] = assay: Protein binding in human liver microsomes per 60 mins in presence of NADPH; assay type: ADME, Microsome; details: 1 h; procedure, shortened: as §2
Plasma [7] = assay: Protein binding in rat plasma after 2 hrs; assay type: ADME, cell-free; procedure, shortened: as §1
Plasma [8] = assay: Protein binding in rat plasma after 24 hrs; assay type: ADME, cell-free; procedure, shortened: as §1
Liver microsomes [9] = assay: Protein binding in human liver microsomes per 60 mins in absence of NADPH; assay type: ADME, Microsome; details: 1 h; procedure, shortened: as §2
Liver [10] = assay: Protein binding in rat liver after 6 hrs; assay type: ADME, tissue-based; procedure, shortened: as §1
Liver [11] = assay: Protein binding in rat liver after 24 hrs; assay type: ADME, tissue-based; procedure, shortened: as §1
Liver microsomes [12] = assay: Protein binding in rat liver microsomes per 60 mins in presence of NADPH; assay type: ADME, Microsome; details: 1 h; procedure, shortened: as §2
Rattus norvegicus = species: Rattus norvegicus; assay: Plasma concentration in rat after 2 to 24 hrs; assay type: ADME, organism-based; details: in vivo
Procedure, shortened: (§3)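 Rats dosed orally at 10 mg/kg as a solution in 1% aqueous methylcellulose. Plasma sampled through 24 h.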

[13] = Bioavailability in rat at 10 mg/kg, po; assay type: ADME, organism-based; details: in vivo; procedure, shortened: as §3

Sequence of Human immunodeficiency virus type 1 integrase (Q7ZJM1 whole entry): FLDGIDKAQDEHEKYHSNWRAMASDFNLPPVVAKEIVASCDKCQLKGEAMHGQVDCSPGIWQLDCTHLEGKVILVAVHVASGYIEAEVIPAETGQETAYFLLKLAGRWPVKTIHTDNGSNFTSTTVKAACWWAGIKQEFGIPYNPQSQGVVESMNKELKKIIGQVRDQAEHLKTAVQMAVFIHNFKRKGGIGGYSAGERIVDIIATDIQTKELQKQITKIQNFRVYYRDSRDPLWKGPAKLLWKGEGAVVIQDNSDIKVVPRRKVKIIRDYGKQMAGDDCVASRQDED

| Compound | IC50 [1] [nM] | Activity (MT4) | IC95 [2] [nM] | further results |
| --- | --- | --- | --- | --- |
| O=C1c2[14c](O)[14c](O)cc(=O)n2CCN1Cc1ccc(F)cc1 | – | – | – | PPB (Liver [3]): < 5 pmolequiv/mg; Activity (Liver microsomes [4]): 24.7 pmolequiv/mg; PPB (Plasma [5]): < 5 pmolequiv/mg; Activity (Liver microsomes [6]): 19.6 pmolequiv/mg; PPB (Plasma [7]): < 5 pmolequiv/mg; PPB (Plasma [8]): < 5 pmolequiv/mg; Activity (Liver microsomes [9]): 15.2 pmolequiv/mg; PPB (Liver [10]): < 5 pmolequiv/mg; PPB (Liver [11]): < 5 pmolequiv/mg; Activity (Liver microsomes [12]): 24.2 pmolequiv/mg |
| O=c1c2c(O)c(O)cc(=O)n2ccn1Cc1ccc(F)cc1 | 40 | – | – | – |
| N#Cc1c(O)c(O)c2n(c1=O)CCN(Cc1ccc(F)cc1)C2=O | 20 | Non-toxic | > 1000 | – |
| O=C1c2c(O)c(O)c(I)c(=O)n2CCN1Cc1ccc(F)cc1 | 20 | Non-toxic | > 1000 | – |
| O=C1c2c(O)c(O)c(Br)c(=O)n2CCN1Cc1ccc(F)cc1 | 30 | Non-toxic | 1000 | – |

Continued, in another order:

| IC50 [1] [nM] | Compound | Activity (MT4) | IC95 [2] [nM] | further results |
| --- | --- | --- | --- | --- |
| 1040 | O=C1c2c(O)c(O)cc(=O)n2CCCN1Cc1ccc(F)cc1 | – | – | – |
| 230 | O=C1c2c(O)c(O)cc(=O)n2CCN1Cc1ccccc1 | Non-toxic | 2500 | – |
| 100 | O=C1c2c(O)c(O)cc(=O)n2CCN1Cc1ccc(F)cc1 | Non-toxic | 310 | concentration (Rattus norvegicus): 500 nM; bioavailability [13]: 69% |
| 40 | O=C1c2c(O)c(O)cc(=O)n2CCN1Cc1cccc(Cl)c1 | Non-toxic | 500 | – |
| 40 | O=C1c2c(O)c(O)cc(=O)n2CCN1Cc1ccc(F)c(Cl)c1 | Non-toxic | 250 | – |
| 370 | O=C1c2c(O)c(O)cc(=O)n2CCN1Cc1ccccc1Cl | Non-toxic | > 1000 | – |
| 380 | O=C1c2c(O)c(O)cc(=O)n2CCN1Cc1ccc(Cl)cc1 | Non-toxic | 1000 | – |
